ChEMBL document CHEMBL1155250, “Novel 1-aminoethyl-3-arylsulfonyl-1H-pyrrolo[2,3-b]pyridines are potent 5-HT(6) agonists” (Bioorg Med Chem, 2009)
Calls of active or inactive are those of the source. No cut-off for these calls is given here.

How the values were obtained:
[1] = biological target: T1, 5-hydroxytryptamine receptor 6 (Homo sapiens, UniProt P50406); experiment: Agonist activity at human cloned 5HT6 receptor expressed in HeLa cells assessed as induction of adenylyl cyclase activity by RIA; type: functional, cell-based
Method in brief: (§1)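 Transfected HeLa cells expressing human 5-HT6 were washed with Krebs buffer and preincubated 5 min at 37 °C in Krebs with 500 µM IBMX. They were then stimulated 10 min at 37 °C with compound over 0.1–10000 nM. Agonist potency came from concentration–response curves, and percent efficacy was taken relative to a serotonin maximal response.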

[2] = biological target: T1, 5-hydroxytryptamine receptor 6; experiment: Agonist activity at human cloned 5HT6 receptor expressed in HeLa cells assessed as induction of adenylyl cyclase activity by RIA relative to serotonin; type: functional, cell-based; method in brief: as §1
[3] = biological target: 5-hydroxytryptamine receptor 2A (Homo sapiens, UniProt P28223); experiment: Displacement of [125I]DOI from human cloned 5HT2A receptor expressed in CHO cells; type: cell-based
Method in brief: (§2)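 Binding selectivity used stably expressed human receptors, 5-HT in CHO cells and dopamine in CHO-K1. Radioligands: [125I]DOI for 5-HT2A (agonist radioligand), [3H]-5-HT for 5-HT2C, [3H]LSD for 5-HT7, [3H]spiperone for D2, D3 and D4. Values are IC50 in nM.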

D(2) dopamine receptor = D(2) dopamine receptor (Homo sapiens, UniProt P14416); experiment: Displacement of [3H]spiperone from human cloned dopamine D2 receptor expressed in CHO-K1 cells; type: cell-based; method in brief: as §2
[4] = biological target: T2, 5-hydroxytryptamine receptor 2C (Homo sapiens, UniProt P28335); experiment: Displacement of [3H]5-HT from human cloned 5HT2C receptor expressed in CHO cells; type: cell-based; method in brief: as §2
T2 sequence (P28335 whole entry): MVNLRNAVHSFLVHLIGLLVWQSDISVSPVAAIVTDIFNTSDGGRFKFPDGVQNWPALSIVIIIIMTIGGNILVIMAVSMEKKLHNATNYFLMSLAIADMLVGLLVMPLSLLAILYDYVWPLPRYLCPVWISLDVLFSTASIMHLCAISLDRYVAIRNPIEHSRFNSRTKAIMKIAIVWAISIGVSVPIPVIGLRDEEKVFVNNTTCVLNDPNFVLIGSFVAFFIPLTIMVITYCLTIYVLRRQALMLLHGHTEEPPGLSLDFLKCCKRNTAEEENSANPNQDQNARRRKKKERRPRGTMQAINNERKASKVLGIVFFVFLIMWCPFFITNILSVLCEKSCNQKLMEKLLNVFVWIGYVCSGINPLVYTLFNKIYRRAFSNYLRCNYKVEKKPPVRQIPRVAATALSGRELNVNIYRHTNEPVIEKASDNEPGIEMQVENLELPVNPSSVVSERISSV

D(4) dopamine receptor = biological target: T3, D(4) dopamine receptor (Homo sapiens, UniProt P21917); experiment: Displacement of [3H]spiperone from human cloned dopamine D4 receptor expressed in CHO-K1 cells; type: cell-based; method in brief: as §2
T3 sequence (P21917 whole entry): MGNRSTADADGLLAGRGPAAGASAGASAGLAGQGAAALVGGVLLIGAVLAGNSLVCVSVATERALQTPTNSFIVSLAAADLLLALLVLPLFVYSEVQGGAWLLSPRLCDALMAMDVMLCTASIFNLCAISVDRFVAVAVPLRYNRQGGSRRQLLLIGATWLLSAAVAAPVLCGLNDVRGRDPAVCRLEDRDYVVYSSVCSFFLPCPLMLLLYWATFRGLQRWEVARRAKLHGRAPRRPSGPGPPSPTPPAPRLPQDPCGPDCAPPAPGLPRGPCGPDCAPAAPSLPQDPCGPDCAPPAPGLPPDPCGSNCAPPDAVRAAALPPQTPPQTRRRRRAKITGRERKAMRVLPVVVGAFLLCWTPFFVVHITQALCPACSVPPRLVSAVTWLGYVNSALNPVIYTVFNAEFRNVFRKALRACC

[5] = biological target: 5-hydroxytryptamine receptor 7 (Homo sapiens, UniProt P34969); experiment: Displacement of [3H]LSD from human cloned 5HT7 receptor expressed in CHO cells; type: cell-based; method in brief: as §2
[6] = biological target: T1, 5-hydroxytryptamine receptor 6; experiment: Displacement of [3H]LSD from human cloned 5HT6 receptor expressed in HeLa cells; type: cell-based
Method in brief: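 Radioligand binding used human 5-HT6 receptor stably expressed in HeLa cells with [3H]LSD as the radioligand. Affinity is reported as Ki.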

D(3) dopamine receptor = D(3) dopamine receptor (Homo sapiens, UniProt P35462); experiment: Displacement of [3H]spiperone from human cloned dopamine D3 receptor expressed in CHO-K1 cells; type: cell-based; method in brief: as §2
Rattus norvegicus [7] = experiment: Increase in extracellular GABA level in Sprague-Dawley rat frontal cortex at 30 mg/kg, sc; type: functional, organism-based; parameters: dose 30 mg/kg
Method in brief: (§3)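 Rats received a single acute subcutaneous dose of 30 mg/kg. Extracellular GABA and glutamate in frontal cortex were followed over time from about −100 to 350 min around dosing and compared with vehicle-treated animals, with significance set at P < 0.05.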

Rattus norvegicus [8] = experiment: Increase in extracellular glutamate level in Sprague-Dawley rat frontal cortex at 30 mg/kg, sc; type: functional, organism-based; parameters: dose 30 mg/kg; method in brief: as §3
[9] = biological target: 5-hydroxytryptamine receptor 1B (Homo sapiens) (UniProt P28222); experiment: Displacement of [3H]5-HT from human cloned 5HT1B receptor expressed in CHO cells at 1 uM; type: cell-based
Method in brief: (§4)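 Human 5-HT1B, 5-HT1D and 5-HT1F receptors were stably expressed in CHO cells and labelled with [3H]-5-HT. Results are given as percent inhibition at a single 1 µM concentration.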

Rattus norvegicus [10] = experiment: Inhibition of schedule-induced polydipsia in po dosed Sprague-Dawley rat assessed as reduction of adjunctive drinking behavior; type: functional
Method in brief: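 In the schedule-induced polydipsia model, rats were dosed orally at 30, 56 and 100 mg/kg against a vehicle group. Adjunctive drinking was measured, an ED50 was derived, and comparison with vehicle used P < 0.05.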

[11] = biological target: 5-hydroxytryptamine receptor 1D (Homo sapiens) (UniProt P28221); experiment: Displacement of [3H]5-HT from human cloned 5HT1D receptor expressed in CHO cells at 1 uM; type: cell-based; method in brief: as §4
[12] = biological target: T4, 5-hydroxytryptamine receptor 1F (Homo sapiens) (UniProt P30939); experiment: Displacement of [3H]5-HT from human cloned 5HT1F receptor expressed in CHO cells at 1 uM; type: cell-based; method in brief: as §4
T4 sequence (whole entry): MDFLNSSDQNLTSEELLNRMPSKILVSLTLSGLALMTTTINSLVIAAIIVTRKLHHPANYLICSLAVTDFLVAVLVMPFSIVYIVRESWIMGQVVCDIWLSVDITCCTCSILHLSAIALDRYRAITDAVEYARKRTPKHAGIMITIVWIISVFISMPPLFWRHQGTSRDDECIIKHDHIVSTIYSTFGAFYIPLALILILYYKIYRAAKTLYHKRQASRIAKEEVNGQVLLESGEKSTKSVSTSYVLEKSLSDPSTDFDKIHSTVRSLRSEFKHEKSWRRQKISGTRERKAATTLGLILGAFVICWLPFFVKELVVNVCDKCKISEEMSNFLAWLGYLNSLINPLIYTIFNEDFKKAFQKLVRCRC

[13] = biological target: T1, 5-hydroxytryptamine receptor 6; experiment: Antagonist activity at human cloned 5HT6 receptor expressed in HeLa cells assessed as inhibition of adenylyl cyclase activity by RIA relative to serotonin; type: functional, cell-based
[14] = biological target: T1, 5-hydroxytryptamine receptor 6; experiment: Antagonist activity at human cloned 5HT6 receptor expressed in HeLa cells assessed as inhibition of adenylyl cyclase activity by RIA; type: functional, cell-based
Homo sapiens [15] = organism: Homo sapiens; experiment: Selectivity ratio of IC50 for human cloned 5HT2A receptor to human cloned 5HT6 receptor
Homo sapiens [16] = organism: Homo sapiens; experiment: Selectivity ratio of IC50 for human cloned 5HT7 receptor to human cloned 5HT6 receptor
Homo sapiens [17] = organism: Homo sapiens; experiment: Selectivity ratio of IC50 for human cloned 5HT1D receptor to human cloned 5HT6 receptor
Homo sapiens [18] = organism: Homo sapiens; experiment: Selectivity ratio of IC50 for human cloned 5HT1F receptor to human cloned 5HT6 receptor
Homo sapiens [19] = organism: Homo sapiens; experiment: Selectivity ratio of IC50 for human cloned dopamine D2 receptor to human cloned 5HT6 receptor
Homo sapiens [20] = organism: Homo sapiens; experiment: Selectivity ratio of IC50 for human cloned dopamine D4 receptor to human cloned 5HT6 receptor
Homo sapiens [21] = organism: Homo sapiens; experiment: Selectivity ratio of IC50 for human cloned 5HT1B receptor to human cloned 5HT6 receptor
Homo sapiens [22] = organism: Homo sapiens; experiment: Selectivity ratio of IC50 for human cloned 5HT2C receptor to human cloned 5HT6 receptor
Homo sapiens [23] = organism: Homo sapiens; experiment: Selectivity ratio of IC50 for human cloned dopamine D3 receptor to human cloned 5HT6 receptor

Chain of D(2) dopamine receptor (P14416 whole entry): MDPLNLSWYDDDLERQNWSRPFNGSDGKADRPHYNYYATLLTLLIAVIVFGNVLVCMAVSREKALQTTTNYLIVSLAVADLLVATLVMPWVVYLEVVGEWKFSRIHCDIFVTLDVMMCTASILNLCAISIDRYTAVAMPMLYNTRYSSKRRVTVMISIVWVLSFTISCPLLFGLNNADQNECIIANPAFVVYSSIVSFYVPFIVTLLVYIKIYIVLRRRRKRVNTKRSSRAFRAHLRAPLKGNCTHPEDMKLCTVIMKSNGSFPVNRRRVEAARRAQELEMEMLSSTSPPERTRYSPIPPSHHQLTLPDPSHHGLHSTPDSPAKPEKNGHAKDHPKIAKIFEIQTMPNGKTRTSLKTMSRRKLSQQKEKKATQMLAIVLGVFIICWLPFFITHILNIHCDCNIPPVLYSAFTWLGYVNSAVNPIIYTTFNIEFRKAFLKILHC
Chain of 5-hydroxytryptamine receptor 7 (P34969 whole entry): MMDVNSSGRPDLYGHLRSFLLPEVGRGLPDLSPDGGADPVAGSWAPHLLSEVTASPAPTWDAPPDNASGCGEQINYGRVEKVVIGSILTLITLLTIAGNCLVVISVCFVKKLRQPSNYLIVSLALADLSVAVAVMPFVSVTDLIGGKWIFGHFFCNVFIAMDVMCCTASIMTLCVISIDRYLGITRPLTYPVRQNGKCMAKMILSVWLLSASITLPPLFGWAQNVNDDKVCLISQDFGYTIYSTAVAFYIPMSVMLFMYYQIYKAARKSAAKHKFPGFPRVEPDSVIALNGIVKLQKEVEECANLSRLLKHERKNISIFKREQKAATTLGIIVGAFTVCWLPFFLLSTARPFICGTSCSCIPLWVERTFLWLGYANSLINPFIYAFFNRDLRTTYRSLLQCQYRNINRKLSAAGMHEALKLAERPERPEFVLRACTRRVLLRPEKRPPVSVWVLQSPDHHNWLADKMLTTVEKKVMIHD
T1 sequence (P50406 whole entry): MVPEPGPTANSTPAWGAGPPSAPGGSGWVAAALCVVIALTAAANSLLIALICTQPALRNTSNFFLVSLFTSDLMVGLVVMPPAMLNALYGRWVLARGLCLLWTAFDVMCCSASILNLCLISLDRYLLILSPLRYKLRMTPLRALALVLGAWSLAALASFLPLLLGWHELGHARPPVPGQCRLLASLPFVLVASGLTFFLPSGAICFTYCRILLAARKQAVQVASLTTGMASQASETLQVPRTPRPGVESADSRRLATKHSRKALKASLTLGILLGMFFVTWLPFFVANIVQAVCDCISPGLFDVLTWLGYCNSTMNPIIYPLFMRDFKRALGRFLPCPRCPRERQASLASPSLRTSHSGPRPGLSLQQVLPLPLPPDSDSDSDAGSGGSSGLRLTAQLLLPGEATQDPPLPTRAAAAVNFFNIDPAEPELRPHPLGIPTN
Chain of D(3) dopamine receptor (P35462 whole entry): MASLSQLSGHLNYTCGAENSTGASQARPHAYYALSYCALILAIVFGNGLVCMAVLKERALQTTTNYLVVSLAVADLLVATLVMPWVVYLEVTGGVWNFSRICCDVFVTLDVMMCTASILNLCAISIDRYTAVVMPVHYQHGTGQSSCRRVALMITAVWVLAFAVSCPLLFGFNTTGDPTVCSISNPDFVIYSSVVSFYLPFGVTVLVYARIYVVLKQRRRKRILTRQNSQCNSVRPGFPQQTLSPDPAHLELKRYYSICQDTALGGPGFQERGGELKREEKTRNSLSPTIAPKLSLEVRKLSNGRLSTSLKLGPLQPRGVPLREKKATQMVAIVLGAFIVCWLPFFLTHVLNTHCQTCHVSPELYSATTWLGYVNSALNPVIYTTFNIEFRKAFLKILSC
Chain of 5-hydroxytryptamine receptor 2A (P28223 whole entry): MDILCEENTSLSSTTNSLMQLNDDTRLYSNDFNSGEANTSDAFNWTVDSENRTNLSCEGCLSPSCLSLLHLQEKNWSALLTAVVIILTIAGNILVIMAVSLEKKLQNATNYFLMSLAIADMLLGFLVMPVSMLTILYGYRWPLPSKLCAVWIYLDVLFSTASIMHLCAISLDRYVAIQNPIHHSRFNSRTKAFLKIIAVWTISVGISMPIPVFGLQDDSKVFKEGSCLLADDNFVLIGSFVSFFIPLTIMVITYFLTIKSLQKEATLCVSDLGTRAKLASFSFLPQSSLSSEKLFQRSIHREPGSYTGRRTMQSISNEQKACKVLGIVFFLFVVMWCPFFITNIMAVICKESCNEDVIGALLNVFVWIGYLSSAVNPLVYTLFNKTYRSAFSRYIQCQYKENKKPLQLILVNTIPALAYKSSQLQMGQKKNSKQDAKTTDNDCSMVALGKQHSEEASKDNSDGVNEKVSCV
Chain of 5-hydroxytryptamine receptor 1D (Homo sapiens) (P28221 whole entry): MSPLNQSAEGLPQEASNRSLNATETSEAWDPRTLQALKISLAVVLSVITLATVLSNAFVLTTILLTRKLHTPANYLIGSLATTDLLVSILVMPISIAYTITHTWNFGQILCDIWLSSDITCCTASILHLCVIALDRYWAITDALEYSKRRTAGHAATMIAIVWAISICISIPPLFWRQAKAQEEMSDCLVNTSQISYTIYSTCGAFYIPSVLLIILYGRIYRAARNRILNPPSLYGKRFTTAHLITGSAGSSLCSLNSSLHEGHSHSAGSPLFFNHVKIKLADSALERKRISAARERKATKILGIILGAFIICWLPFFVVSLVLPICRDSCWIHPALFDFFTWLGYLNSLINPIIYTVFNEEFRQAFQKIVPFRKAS
Chain of 5-hydroxytryptamine receptor 1B (Homo sapiens) (P28222 whole entry): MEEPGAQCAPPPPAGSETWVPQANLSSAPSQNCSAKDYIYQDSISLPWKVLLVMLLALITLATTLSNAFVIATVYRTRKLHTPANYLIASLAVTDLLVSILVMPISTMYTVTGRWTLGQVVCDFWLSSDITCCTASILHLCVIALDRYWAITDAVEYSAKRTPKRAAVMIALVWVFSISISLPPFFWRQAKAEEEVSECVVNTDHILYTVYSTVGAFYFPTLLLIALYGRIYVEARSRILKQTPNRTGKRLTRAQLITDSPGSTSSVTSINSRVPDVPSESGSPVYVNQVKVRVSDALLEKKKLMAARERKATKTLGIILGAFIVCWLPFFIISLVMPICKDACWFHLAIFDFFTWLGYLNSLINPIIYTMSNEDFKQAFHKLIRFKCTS

NCCn1cc(S(=O)(=O)c2ccccc2)c2ccccc21
EC50 [1]: 0.178 µM | Emax [2]: 67%

NCCn1cc(S(=O)(=O)c2cccc(Cl)c2)c2cccnc21
IC50 [3]: 0.011 µM | EC50 [1]: 0.018 µM | Emax [2]: 94% | IC50 (D(2) dopamine receptor): > 5 µM | IC50 [4]: 0.044 µM | IC50 (D(4) dopamine receptor): > 5 µM | IC50 [5]: 1.36 µM | Ki [6]: 0.002 µM | IC50 (D(3) dopamine receptor): > 5 µM

CN(C)CCn1cc(S(=O)(=O)c2cccc(F)c2)c2cccnc21
IC50 [3]: 0.351 µM | Activity (Rattus norvegicus [7]): Active | Emax [2]: 100% | IC50 (D(2) dopamine receptor): > 5 µM | Activity (Rattus norvegicus [8]): inactive | inhibition [9]: 30% | ED50 (Rattus norvegicus [10]): 89.5 mg/kg | inhibition [11]: 16% | IC50 [4]: 0.644 µM | IC50 (D(4) dopamine receptor): > 5 µM | IC50 [5]: 4.76 µM | inhibition [12]: 22% | IC50 (D(3) dopamine receptor): > 5 µM

CN(C)CCn1cc(S(=O)(=O)c2ccc(F)cc2)c2cccnc21
EC50 [1]: 0.03 µM | Emax [2]: 84% | Ki [6]: 0.045 µM

Cc1c(S(=O)(=O)c2ccccc2)c2cccnc2n1CCN(C)C
EC50 [1]: 0.047 µM | Emax [2]: 100% | Ki [6]: 0.0047 µM

CN(C)CCn1cc(S(=O)(=O)c2c(Cl)cccc2Cl)c2cccnc21
EC50 [1]: 0.031 µM | Emax [2]: 66%

Cc1c(S(=O)(=O)c2ccccc2)c2cccnc2n1CCN
EC50 [1]: 0.02 µM | Emax [2]: 85% | Ki [6]: 0.0042 µM

CNCCn1cc(S(=O)(=O)c2cccc(Cl)c2)c2cccnc21
Imax [13]: 100% | IC50 [14]: 0.0083 µM

NCCn1cc(S(=O)(=O)c2ccccc2C(F)(F)F)c2cccnc21
EC50 [1]: 0.085 µM | Emax [2]: 97% | Ki [6]: 0.0021 µM

NCCn1cc(S(=O)(=O)c2ccc(F)cc2)c2cccnc21
EC50 [1]: 0.166 µM | Emax [2]: 100%

NCCn1cc(S(=O)(=O)c2cccc3ccccc23)c2cccnc21
EC50 [1]: 0.063 µM | Emax [2]: 65% | Ki [6]: 0.0016 µM

CNCCn1cc(S(=O)(=O)c2c(Cl)nc3sccn23)c2cccnc21
Imax [13]: 89% | Ki [6]: 0.0009 µM | IC50 [14]: 0.0054 µM

CN(C)CCn1cc(S(=O)(=O)c2cccc(Cl)c2)c2cccnc21
IC50 [3]: 0.131 µM | Ratio IC50 (Homo sapiens [15]): > 50 | Ratio IC50 (Homo sapiens [16]): > 50 | EC50 [1]: 0.015 µM | Ratio IC50 (Homo sapiens [17]): > 50 | Ratio IC50 (Homo sapiens [18]): > 50 | Emax [2]: 86% | IC50 (D(2) dopamine receptor): > 5 µM | inhibition [9]: 46% | inhibition [11]: 10% | IC50 [4]: 0.477 µM | IC50 (D(4) dopamine receptor): > 5 µM | IC50 [5]: 1.22 µM | Ratio IC50 (Homo sapiens [19]): > 50 | Ki [6]: 0.0023 µM | Ratio IC50 (Homo sapiens [20]): > 50 | Ratio IC50 (Homo sapiens [21]): > 50 | Ratio IC50 (Homo sapiens [22]): > 50 | Ratio IC50 (Homo sapiens [23]): > 50 | inhibition [12]: 29% | IC50 (D(3) dopamine receptor): > 5 µM
